Assay results pooled from the literature.
Target: Glycogen synthase kinase-3 beta (GSK3B, Homo sapiens, UniProt P49841)

| SMILES | observed | action | method | concentration | notes | measurement | value |
| --- | --- | --- | --- | --- | --- | --- | --- |
| C=CC(=O)N1CCC([C@@H]2CCNc3c(C(N)=O)c(-c4ccc(Oc5ccccc5)cc4)nn32)CC1 | enzyme activity | inhibitor | – | 1 µM | – | inhibition | 16% |
| COc1ccc2oc(-c3ccc4nc(N)oc4c3)c/c(=N\c3ccccc3NC(=O)CCN)c2c1 | binding | – | – | 1 µM | – | remaining binding | 106% |
| C1=C/COCc2cc(ccc2OCCN2CCCC2)Nc2nccc(n2)-c2cccc(c2)COC/1 | binding | – | – | 0.1 µM | – | remaining binding | 82% |
| CC(=O)ON=C1C=CC(=C(C#N)c2ccccc2)C=C1 | enzyme activity | inhibitor | ADP detection | 2 µM | – | activity vs control | 88% |
| CC#CC(=O)N1CCC[C@H]1c1nc(-c2ccc(C(=O)Nc3ccccn3)cc2)c2c(N)nccn12 | enzyme activity | inhibitor | – | 1 µM | – | inhibition | 0% |
| CN1CCN(C(=O)c2ccc(NC(=O)Nc3ccc(N(C)c4ccnc(Nc5ccc(CS(C)(=O)=O)cc5)n4)cc3)cc2)CC1 | binding | – | – | 1 µM | – | remaining binding | 95% |
| Cc1cc(O)c(-c2ccc([C@@H](C)CN(C)C)cc2)c2c1[nH]c(=O)c1sccc12 | enzyme activity | inhibitor | – | 0.1 µM | lysate | inhibition | -0.958% |
| CCCCC(=O)Nc1ccc(-c2ccc3ncn(CCC)c(=O)c3c2)cn1 | binding | – | competition with immobilised ligand | 0.5 µM | – | remaining binding | 100% |
| CC(C)S(=O)(=O)c1ccc2nccc(Nc3ccc4sc(C5CCCC5)nc4c3)c2c1 | enzyme activity | inhibitor | – | 1 µM | – | activity vs control | 113% |
| C[C@H]1CC[C@H](n2c3cnccc3c3cnc(Nc4ccc5c(n4)CCN(C(=O)CO)C5)nc32)CC1 | cell-free assay | – | – | 1 µM | – | remaining signal | 72% |
| N#Cc1ccc(NC(=O)Nc2ccccc2)cc1 | cell-free assay | – | competition with immobilised ligand | 25 µM | – | remaining binding | 100% |
